ChEMBL document CHEMBL1649097, “Kinase inhibition by deoxy analogues of the resorcylic lactone L-783277” (ACS Med Chem Lett, 2011)

Columns and labels:
[1] = biological target: Tyrosine-protein kinase ABL1 (Homo sapiens, UniProt P00519, T315I); test: Inhibition of cABL T315I mutant by Caliper mobility shift assay
How it was run: (§1)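 Caliper microfluidic mobility shift readout of substrate phosphorylation, run per the group's earlier kinase protocol. IC50 taken from two independent experiments.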

[2] = Inhibition of PKAtau by TR-FRET based LanthaScreen assay
How it was run: (§2)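 TR-FRET LanthaScreen kinase assay with phosphorylation of a substrate; FGFR3 used as the K651E mutant. IC50 derived from two independent experiments; for some compounds, ALK and cKIT values are averages ± SDs of three independent experiments.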

[3] = biological target: Dual specificity mitogen-activated protein kinase kinase 2 (Homo sapiens, UniProt P36507); test: Inhibition of MEK2 by TR-FRET based LanthaScreen assay
How it was run: (§3)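 LanthaScreen TR-FRET kinase format, run per the group's earlier protocol. IC50 from two independent experiments; for some compounds, PDGFRα and VEGFR2 values are means ± SD of three independent runs. The FGFR3 used was the K651E mutant.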

[4] = biological target: Rho-associated protein kinase 2 (Homo sapiens, UniProt O75116); test: Inhibition of ROCK2 by Caliper mobility shift assay; how it was run: as §1
[5] = biological target: Mitogen-activated protein kinase 1 (Homo sapiens, UniProt P28482); test: Inhibition of ERK2 by Caliper mobility shift assay
How it was run: (§4)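 Caliper mobility shift kinase assay with phosphorylation of a substrate; IC50 derived from two independent experiments.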

[6] = biological target: T1, Vascular endothelial growth factor receptor 2 (Homo sapiens, UniProt P35968); test: Inhibition of VEGFR2 autophosphorylation by cell based assay
[7] = biological target: ALK tyrosine kinase receptor (Homo sapiens, UniProt Q9UM73); test: Inhibition of ALK by TR-FRET based LanthaScreen assay; how it was run: as §2
[8] = Inhibition of CDK4D1 by Caliper mobility shift assay; how it was run: as §4
[9] = biological target: Serine/threonine-protein kinase N2 (Homo sapiens, UniProt Q16513); test: Inhibition of PKN2 by Caliper mobility shift assay; how it was run: as §1
Ephrin type-B receptor 4 = biological target: T2, Ephrin type-B receptor 4 (Homo sapiens, UniProt P54760); test: Inhibition of EPHB4 by TR-FRET based LanthaScreen assay; how it was run: as §3
T2 sequence (P54760 whole entry): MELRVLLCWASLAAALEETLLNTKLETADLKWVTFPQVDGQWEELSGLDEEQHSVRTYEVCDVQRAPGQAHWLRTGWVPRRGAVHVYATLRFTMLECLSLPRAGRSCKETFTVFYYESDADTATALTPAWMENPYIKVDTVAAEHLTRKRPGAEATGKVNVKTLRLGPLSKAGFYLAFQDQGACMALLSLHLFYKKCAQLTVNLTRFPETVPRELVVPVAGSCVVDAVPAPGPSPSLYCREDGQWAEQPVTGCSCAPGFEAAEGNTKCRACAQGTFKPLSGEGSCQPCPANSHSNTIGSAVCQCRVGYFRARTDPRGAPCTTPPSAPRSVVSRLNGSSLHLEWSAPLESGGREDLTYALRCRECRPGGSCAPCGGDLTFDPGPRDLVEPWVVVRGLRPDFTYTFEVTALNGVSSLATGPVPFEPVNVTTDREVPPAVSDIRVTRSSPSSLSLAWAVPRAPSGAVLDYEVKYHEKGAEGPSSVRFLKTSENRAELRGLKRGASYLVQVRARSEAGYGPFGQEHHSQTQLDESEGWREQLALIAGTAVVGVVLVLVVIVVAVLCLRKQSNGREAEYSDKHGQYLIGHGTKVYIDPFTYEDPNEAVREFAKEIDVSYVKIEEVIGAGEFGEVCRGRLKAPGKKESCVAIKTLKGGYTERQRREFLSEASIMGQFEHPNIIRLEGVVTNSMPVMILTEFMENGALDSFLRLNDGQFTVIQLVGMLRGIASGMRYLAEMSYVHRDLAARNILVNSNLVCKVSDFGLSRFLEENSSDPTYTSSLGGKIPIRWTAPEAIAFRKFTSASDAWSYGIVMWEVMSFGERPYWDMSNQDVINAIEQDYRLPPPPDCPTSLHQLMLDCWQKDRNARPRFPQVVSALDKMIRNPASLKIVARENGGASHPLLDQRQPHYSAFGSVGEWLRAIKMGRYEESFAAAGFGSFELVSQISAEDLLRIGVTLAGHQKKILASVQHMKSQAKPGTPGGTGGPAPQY

[10] = biological target: Insulin-like growth factor 1 receptor (Homo sapiens, UniProt P08069); test: Inhibition of IGF1R by TR-FRET based LanthaScreen assay; how it was run: as §3
[11] = biological target: Tyrosine-protein kinase JAK1 (Homo sapiens, UniProt P23458); test: Inhibition of JAK1 by TR-FRET based LanthaScreen assay
[12] = biological target: Tyrosine-protein kinase JAK2 (Homo sapiens, UniProt O60674); test: Inhibition of JAK2 by TR-FRET based LanthaScreen assay
[13] = biological target: cAMP-dependent protein kinase catalytic subunit alpha (Homo sapiens, UniProt P17612); test: Inhibition of PKAalpha by TR-FRET LanthaScreen assay
[14] = biological target: Platelet-derived growth factor receptor alpha (Homo sapiens, UniProt P16234, V561D); test: Inhibition of PDGFRalpha V561D mutant by TR-FRET based LanthaScreen assay; how it was run: as §3
[15] = biological target: Receptor tyrosine-protein kinase erbB-2 (Homo sapiens, UniProt P04626); test: Inhibition of HER2 by TR-FRET based LanthaScreen assay; how it was run: as §3
[16] = biological target: Tyrosine-protein kinase Lck (Homo sapiens, UniProt P06239); test: Inhibition of LCK by TR-FRET based LanthaScreen assay
[17] = biological target: MAP kinase-activated protein kinase 5 (Homo sapiens, UniProt Q8IW41); test: Inhibition of MK5 by TR-FRET based LanthaScreen assay; how it was run: as §3
[18] = biological target: Mitogen-activated protein kinase 14 (Homo sapiens, UniProt Q16539); test: Inhibition of p38alpha by Caliper mobility shift assay; how it was run: as §1
[19] = biological target: Tyrosine-protein kinase BTK (Homo sapiens, UniProt Q06187); test: Inhibition of BTK by TR-FRET based LanthaScreen assay
Insulin receptor = Insulin receptor (Homo sapiens, UniProt P06213); test: Inhibition of INSR by TR-FRET based LanthaScreen assay; how it was run: as §3
Aurora kinase A = Aurora kinase A (Homo sapiens, UniProt O14965); test: Inhibition of Aurora A kinase by Caliper mobility shift assay; how it was run: as §1
[20] = biological target: T1, Vascular endothelial growth factor receptor 2; test: Inhibition of VEGFR2 by TR-FRET based LanthaScreen assay; how it was run: as §3
[21] = biological target: Non-receptor tyrosine-protein kinase TYK2 (Homo sapiens, UniProt P29597); test: Inhibition of TYK2 by TR-FRET based LanthaScreen assay; how it was run: as §3
[22] = Chemical stability in HEPES buffer assessed as compound isomerization at pH 7.0 to 7.5 for 24 hrs at 37 degC; format: physicochemical; conditions: read-out: Activity
How it was run: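 Compound incubated in HEPES buffer at pH 7.0−7.5 for 24 h at 37 °C; read-out is the percentage isomerization to the C7′-C8′ E isomer.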

[23] = biological target: Proto-oncogene tyrosine-protein kinase receptor Ret (Homo sapiens, UniProt P07949); test: Inhibition of RET by TR-FRET based LanthaScreen assay; how it was run: as §3
[24] = biological target: Mast/stem cell growth factor receptor Kit (Homo sapiens, UniProt P10721); test: Inhibition of cKIT by TR-FRET based LanthaScreen assay; how it was run: as §2
[25] = biological target: Tyrosine-protein kinase receptor UFO (Homo sapiens, UniProt P30530); test: Inhibition of Axl by TR-FRET based LanthaScreen assay; how it was run: as §3
[26] = biological target: Serine/threonine-protein kinase N1 (Homo sapiens, UniProt Q16512); test: Inhibition of PKN1 by Caliper mobility shift assay; how it was run: as §1
[27] = biological target: Tyrosine-protein kinase JAK3 (Homo sapiens, UniProt P52333); test: Inhibition of JAK3 by Caliper mobility shift assay; how it was run: as §1
[28] = Inhibition of COT1 by Caliper mobility shift assay; how it was run: as §4
[29] = biological target: Fibroblast growth factor receptor 3 (Homo sapiens, UniProt P22607); test: Inhibition of FGFR3 by TR-FRET based LanthaScreen assay; how it was run: as §3
[30] = biological target: Tyrosine-protein kinase ZAP-70 (Homo sapiens, UniProt P43403); test: Inhibition of ZAP70 by TR-FRET based LanthaScreen assay; how it was run: as §3
[31] = biological target: Glycogen synthase kinase-3 beta (Homo sapiens, UniProt P49841); test: Inhibition of GSK3-beta by TR-FRET based LanthaScreen assay; how it was run: as §3
[32] = biological target: Cyclin-dependent kinase 2 (Homo sapiens, UniProt P24941); test: Inhibition of CDK2A by Caliper mobility shift assay; how it was run: as §1
Ephrin type-A receptor 4 = Ephrin type-A receptor 4 (Homo sapiens, UniProt P54764); test: Inhibition of EPHA4 by TR-FRET based LanthaScreen assay; how it was run: as §3
[33] = biological target: Hepatocyte growth factor receptor (Homo sapiens, UniProt P08581); test: Inhibition of HGFR by TR-FRET based LanthaScreen assay; how it was run: as §3
Plasma [34] = test: Metabolic stability in human plasma assessed as compound conversion to metabolite C7'-C8' E isomer at 55 uM after 20 mins at 37 degC; format: ADME, cell-free
Plasma [35] = test: Metabolic stability in mouse plasma assessed as compound conversion to metabolite C7'-C8' E isomer; format: ADME, cell-free
Blood = test: Metabolic stability in mouse blood assessed as compound conversion to metabolite C7'-C8' E isomer; format: ADME, tissue-based
[36] = biological target: MAP kinase-interacting serine/threonine-protein kinase 2 (Homo sapiens, UniProt Q9HBH9); test: Inhibition of MNK2 by TR-FRET based LanthaScreen assay; how it was run: as §2

Sequence of Mast/stem cell growth factor receptor Kit (P10721 whole entry): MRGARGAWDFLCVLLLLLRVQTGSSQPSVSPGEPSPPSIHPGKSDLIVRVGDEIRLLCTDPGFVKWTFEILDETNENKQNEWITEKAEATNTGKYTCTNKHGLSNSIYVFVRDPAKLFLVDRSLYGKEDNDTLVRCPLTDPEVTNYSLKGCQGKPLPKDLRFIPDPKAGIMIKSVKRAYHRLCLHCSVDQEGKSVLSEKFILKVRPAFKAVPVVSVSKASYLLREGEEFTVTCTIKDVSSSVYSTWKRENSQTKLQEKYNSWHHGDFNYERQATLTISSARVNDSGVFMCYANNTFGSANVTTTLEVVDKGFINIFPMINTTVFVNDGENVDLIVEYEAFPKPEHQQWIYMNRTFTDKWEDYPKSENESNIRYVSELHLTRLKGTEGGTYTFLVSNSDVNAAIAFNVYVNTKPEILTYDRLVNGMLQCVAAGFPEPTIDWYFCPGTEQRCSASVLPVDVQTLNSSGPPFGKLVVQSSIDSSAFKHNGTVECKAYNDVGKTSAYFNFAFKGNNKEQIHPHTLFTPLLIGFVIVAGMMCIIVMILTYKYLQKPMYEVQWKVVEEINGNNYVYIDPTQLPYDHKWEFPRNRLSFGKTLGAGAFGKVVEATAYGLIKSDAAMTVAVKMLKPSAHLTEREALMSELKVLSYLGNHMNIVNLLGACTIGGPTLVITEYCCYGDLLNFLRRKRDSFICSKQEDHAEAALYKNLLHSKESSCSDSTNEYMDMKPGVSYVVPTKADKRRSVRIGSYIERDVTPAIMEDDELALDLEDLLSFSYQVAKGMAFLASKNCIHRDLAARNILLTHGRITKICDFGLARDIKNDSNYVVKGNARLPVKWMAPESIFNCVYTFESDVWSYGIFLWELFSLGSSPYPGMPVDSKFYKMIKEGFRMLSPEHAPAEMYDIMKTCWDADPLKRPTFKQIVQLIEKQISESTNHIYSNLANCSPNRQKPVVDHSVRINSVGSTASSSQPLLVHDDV
Sequence of Tyrosine-protein kinase Lck (P06239 whole entry): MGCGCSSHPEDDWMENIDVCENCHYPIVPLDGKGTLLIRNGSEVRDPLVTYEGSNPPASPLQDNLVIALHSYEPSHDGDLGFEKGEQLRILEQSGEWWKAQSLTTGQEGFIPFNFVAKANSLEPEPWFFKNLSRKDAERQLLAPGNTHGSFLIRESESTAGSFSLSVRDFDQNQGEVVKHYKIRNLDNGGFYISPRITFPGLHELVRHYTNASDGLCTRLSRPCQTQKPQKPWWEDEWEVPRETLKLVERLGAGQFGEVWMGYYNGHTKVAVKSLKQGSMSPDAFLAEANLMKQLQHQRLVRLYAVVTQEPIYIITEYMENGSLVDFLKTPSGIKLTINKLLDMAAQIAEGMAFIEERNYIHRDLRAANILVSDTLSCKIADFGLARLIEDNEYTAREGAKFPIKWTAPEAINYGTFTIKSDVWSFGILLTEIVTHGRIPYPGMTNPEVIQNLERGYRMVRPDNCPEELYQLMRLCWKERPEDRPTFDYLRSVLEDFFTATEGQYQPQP
Sequence of ALK tyrosine kinase receptor (Q9UM73 whole entry): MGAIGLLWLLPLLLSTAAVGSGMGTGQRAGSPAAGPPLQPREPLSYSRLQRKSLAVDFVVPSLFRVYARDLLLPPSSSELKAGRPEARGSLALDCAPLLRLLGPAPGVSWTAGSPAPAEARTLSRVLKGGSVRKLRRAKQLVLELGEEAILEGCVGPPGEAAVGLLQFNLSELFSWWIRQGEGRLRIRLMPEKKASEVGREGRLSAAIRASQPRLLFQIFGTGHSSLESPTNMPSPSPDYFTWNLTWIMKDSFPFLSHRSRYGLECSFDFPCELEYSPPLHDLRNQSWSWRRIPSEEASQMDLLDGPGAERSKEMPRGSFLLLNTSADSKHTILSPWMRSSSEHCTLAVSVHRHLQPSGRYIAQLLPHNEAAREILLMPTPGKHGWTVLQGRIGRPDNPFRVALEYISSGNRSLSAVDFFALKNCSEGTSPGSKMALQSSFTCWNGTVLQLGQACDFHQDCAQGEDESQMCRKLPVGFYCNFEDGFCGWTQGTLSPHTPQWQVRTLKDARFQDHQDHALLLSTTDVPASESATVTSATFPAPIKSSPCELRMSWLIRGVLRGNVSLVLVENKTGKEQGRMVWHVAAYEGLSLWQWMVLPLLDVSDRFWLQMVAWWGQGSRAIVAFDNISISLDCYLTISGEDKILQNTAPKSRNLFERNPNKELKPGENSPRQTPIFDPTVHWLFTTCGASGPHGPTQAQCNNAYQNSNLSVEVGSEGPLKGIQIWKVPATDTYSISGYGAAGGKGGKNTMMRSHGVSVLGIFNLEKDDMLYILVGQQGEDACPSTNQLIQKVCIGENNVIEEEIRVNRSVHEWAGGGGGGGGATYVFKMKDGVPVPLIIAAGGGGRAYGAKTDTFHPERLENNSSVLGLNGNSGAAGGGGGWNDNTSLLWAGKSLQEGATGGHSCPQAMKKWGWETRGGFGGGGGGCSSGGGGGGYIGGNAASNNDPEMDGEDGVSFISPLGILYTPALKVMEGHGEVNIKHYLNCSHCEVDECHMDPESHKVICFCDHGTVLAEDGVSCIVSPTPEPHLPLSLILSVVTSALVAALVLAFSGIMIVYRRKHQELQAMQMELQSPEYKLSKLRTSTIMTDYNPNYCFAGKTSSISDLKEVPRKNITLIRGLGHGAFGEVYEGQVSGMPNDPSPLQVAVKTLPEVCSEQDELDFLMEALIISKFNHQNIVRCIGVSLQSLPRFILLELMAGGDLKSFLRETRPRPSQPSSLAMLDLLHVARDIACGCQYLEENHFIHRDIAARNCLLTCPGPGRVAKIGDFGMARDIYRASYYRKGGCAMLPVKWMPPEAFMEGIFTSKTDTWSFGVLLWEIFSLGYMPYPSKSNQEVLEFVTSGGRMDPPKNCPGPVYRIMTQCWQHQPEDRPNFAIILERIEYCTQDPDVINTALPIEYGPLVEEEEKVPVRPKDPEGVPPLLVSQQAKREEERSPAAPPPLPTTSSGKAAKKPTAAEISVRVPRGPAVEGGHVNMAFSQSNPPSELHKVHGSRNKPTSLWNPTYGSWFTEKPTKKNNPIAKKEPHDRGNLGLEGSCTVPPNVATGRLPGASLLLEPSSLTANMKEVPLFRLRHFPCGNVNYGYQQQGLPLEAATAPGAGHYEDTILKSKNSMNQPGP
Sequence of Non-receptor tyrosine-protein kinase TYK2 (P29597 whole entry): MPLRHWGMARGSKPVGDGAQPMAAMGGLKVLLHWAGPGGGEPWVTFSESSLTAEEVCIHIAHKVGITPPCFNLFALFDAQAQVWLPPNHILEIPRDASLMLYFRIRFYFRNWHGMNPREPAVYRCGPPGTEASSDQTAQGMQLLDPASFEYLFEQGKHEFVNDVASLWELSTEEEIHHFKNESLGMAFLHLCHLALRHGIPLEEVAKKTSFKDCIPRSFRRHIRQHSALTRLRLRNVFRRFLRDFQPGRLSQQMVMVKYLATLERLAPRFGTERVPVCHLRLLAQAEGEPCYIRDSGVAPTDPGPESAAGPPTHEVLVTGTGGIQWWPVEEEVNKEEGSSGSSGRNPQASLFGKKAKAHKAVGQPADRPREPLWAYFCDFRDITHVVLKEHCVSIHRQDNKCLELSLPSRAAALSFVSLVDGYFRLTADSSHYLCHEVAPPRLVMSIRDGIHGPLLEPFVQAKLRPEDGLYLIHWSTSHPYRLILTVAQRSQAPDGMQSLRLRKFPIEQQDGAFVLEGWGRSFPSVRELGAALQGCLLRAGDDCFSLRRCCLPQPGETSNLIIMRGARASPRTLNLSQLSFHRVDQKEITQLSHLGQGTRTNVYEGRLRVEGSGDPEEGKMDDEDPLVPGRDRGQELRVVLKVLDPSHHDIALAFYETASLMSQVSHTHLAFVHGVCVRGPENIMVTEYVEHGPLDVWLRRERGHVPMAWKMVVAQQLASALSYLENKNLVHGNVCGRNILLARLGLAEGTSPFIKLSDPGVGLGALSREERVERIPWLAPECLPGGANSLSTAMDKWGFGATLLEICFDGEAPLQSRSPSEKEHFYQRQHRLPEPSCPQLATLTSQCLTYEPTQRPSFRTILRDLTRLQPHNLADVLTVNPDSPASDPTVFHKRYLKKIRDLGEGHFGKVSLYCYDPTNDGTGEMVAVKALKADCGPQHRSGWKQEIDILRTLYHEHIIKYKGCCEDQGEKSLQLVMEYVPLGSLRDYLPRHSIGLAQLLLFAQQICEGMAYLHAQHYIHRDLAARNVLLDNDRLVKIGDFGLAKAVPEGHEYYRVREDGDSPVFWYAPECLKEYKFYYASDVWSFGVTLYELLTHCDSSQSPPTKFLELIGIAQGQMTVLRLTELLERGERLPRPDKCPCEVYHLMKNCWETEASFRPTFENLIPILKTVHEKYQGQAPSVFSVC
Sequence of Mitogen-activated protein kinase 1 (P28482 whole entry): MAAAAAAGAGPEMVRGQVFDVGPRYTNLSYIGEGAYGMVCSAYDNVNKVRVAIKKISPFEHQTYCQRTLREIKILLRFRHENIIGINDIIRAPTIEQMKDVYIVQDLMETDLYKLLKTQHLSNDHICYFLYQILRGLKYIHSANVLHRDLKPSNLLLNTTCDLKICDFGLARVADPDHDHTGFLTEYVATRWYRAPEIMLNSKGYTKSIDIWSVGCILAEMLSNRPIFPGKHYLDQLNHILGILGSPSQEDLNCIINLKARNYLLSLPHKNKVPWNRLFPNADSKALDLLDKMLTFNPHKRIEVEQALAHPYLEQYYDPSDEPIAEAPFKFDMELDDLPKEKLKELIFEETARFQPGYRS
Sequence of Aurora kinase A (O14965 whole entry): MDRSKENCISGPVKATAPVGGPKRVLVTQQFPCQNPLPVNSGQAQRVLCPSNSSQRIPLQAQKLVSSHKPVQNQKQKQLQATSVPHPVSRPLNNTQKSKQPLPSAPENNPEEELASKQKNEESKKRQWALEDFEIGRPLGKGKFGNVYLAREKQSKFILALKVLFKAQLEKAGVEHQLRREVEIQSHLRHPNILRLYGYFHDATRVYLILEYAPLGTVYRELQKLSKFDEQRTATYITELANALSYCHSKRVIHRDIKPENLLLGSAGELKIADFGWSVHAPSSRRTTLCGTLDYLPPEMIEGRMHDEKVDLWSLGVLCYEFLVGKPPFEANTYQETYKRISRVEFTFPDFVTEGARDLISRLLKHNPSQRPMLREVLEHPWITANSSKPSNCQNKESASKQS

| SMILES | IC50 [1] [µM] | IC50 [2] [µM] | IC50 [3] [µM] | IC50 [4] [µM] | IC50 [5] [µM] | IC50 [7] [µM] | IC50 [8] [µM] | IC50 [9] [µM] | IC50 (Ephrin type-B receptor 4) [µM] | IC50 [10] [µM] | IC50 [11] [µM] | IC50 [12] [µM] | IC50 [13] [µM] | IC50 [14] [µM] | IC50 [15] [µM] | IC50 [16] [µM] | IC50 [20] [µM] | IC50 [21] [µM] | IC50 [23] [µM] | IC50 [24] [µM] | further results |
| --- | --- | --- | --- | --- | --- | --- | --- | --- | --- | --- | --- | --- | --- | --- | --- | --- | --- | --- | --- | --- | --- |
| COc1cc(O)c2c(c1)CCC[C@H](O)[C@H](O)C(=O)/C=C\C[C@H](C)OC2=O | > 10 | > 10 | 0.015 | > 10 | 0.95 | 0.763 | > 10 | > 10 | > 10 | > 10 | > 10 | > 10 | > 10 | 0.00238 | > 10 | 6.2 | 0.002 | 4.1 | > 10 | 0.303 | IC50 [6]: 0.057 µM; IC50 [17]: 0.64 µM; IC50 [18]: > 10 µM; IC50 [19]: > 10 µM; IC50 (Insulin receptor): > 10 µM; IC50 (Aurora kinase A): > 10 µM; degraded at 24 h [22]: < 1%; IC50 [25]: > 10 µM; IC50 [26]: > 10 µM; IC50 [27]: > 10 µM; IC50 [28]: > 10 µM; IC50 [29]: > 10 µM; IC50 [30]: > 10 µM; IC50 [31]: > 10 µM; IC50 [32]: > 10 µM; IC50 (Ephrin type-A receptor 4): > 10 µM; IC50 [33]: > 10 µM |
| COc1cc(O)c2c(c1)CCC[C@H](O)CC(=O)/C=C/C[C@H](C)OC2=O | – | – | – | – | > 10 | > 10 | – | – | > 10 | – | – | – | – | 0.18 | – | > 10 | 0.19 | > 10 | > 10 | 7.6 | – |
| COc1cc(O)c2c(c1)/C=C/C[C@H](O)[C@H](O)C(=O)/C=C\C[C@H](C)OC2=O | – | – | – | – | – | – | – | – | – | – | – | – | – | – | – | – | – | – | – | – | Stability (Plasma [34]): 50%; t1/2 (Plasma [35]): 20 min; t1/2 (Blood): 20 min |
| COc1cc(O)c2c(c1)CCC[C@H](O)CC(=O)/C=C\C[C@H](C)OC2=O | > 10 | > 10 | – | > 10 | 6.4 | 0.763 | > 10 | > 10 | 7.4 | > 10 | > 10 | > 10 | > 10 | 0.00723 | > 10 | 4.7 | 0.0058 | 4.4 | 7.2 | 0.673 | IC50 [18]: > 10 µM; IC50 [36]: 0.15 µM; IC50 (Insulin receptor): > 10 µM; IC50 (Aurora kinase A): > 10 µM; IC50 [25]: > 10 µM; IC50 [26]: > 10 µM; IC50 [27]: > 10 µM; IC50 [28]: > 10 µM; IC50 [29]: > 10 µM; IC50 [30]: > 10 µM; IC50 [31]: > 10 µM; IC50 [32]: > 10 µM; IC50 (Ephrin type-A receptor 4): > 10 µM; IC50 [33]: > 10 µM |
| COc1cc(O)c2c(c1)CCCCCC(=O)/C=C\C[C@H](C)OC2=O | – | – | 6.84 | – | > 10 | 3.5 | – | – | > 10 | – | – | – | – | 0.095 | – | > 10 | 0.17 | > 10 | > 10 | > 10 | IC50 [17]: > 10 µM; IC50 [36]: > 10 µM |
